Test results from ChEMBL document CHEMBL2390866, “Novel pyrimidoazepine analogs as serotonin 5-HT(2A) and 5-HT(2C) receptor ligands for the treatment of obesity” (Eur J Med Chem, 2013).

Legend:
[1] = target: T1, 5-hydroxytryptamine receptor 2C (Homo sapiens, UniProt P28335); assay: Displacement of [3H]-mesulergine from human recombinant 5HT-2C receptor expressed in CHOK1 cell membranes after 30 mins; set-up: species or system CHO-K1
T1 sequence (P28335 whole entry): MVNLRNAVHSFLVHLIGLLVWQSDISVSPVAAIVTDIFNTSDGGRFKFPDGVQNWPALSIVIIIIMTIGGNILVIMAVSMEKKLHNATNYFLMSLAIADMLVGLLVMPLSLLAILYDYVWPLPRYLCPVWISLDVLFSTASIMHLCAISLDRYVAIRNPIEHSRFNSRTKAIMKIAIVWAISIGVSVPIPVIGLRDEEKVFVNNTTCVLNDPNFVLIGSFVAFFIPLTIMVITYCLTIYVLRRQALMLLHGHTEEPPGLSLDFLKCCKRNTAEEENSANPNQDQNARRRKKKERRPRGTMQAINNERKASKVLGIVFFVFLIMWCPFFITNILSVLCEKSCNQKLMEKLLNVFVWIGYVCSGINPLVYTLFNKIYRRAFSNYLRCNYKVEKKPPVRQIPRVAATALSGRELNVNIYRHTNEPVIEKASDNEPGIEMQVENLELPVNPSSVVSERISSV
Procedure, shortened: (§1)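 Frozen CHO-K1 membranes expressing recombinant human 5-HT2C incubated with 1 nM [3H]mesulergine in 50 mM Tris-HCl pH 7.4 containing 0.1% ascorbic acid and pargyline. Mianserin defined nonspecific binding.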

[2] = target: T2, 5-hydroxytryptamine receptor 2C (Homo sapiens) (UniProt P28335); assay: Displacement of [3H]-mesulergine from human recombinant 5HT-2C receptor expressed in CHOK1 cell membranes at 10 uM after 30 mins relative to control; conditions: CHO-K1; procedure, shortened: as §1
T2 sequence (whole entry): T1 sequence (P28335 whole entry)

[3] = target: T3, 5-hydroxytryptamine receptor 2A (Homo sapiens, UniProt P28223); assay: Displacement of [3H]-ketanserin from human recombinant 5HT-2A receptor expressed in CHOK1 cell membranes after 60 mins; set-up: species or system CHO-K1
T3 sequence (P28223 whole entry): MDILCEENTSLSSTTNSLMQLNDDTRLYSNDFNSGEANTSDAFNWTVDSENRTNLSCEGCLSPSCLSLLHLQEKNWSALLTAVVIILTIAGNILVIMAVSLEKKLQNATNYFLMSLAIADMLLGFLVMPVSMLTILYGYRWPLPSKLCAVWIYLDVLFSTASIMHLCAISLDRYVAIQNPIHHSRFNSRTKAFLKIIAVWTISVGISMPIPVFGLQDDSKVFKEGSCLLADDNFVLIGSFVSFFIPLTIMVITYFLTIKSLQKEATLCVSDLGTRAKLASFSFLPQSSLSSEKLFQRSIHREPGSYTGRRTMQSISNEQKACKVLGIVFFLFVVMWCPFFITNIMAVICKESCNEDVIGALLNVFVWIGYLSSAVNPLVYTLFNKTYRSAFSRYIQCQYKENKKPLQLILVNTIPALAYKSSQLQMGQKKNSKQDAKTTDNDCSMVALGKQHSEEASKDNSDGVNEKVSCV
Procedure, shortened: (§2)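 Buffer was 50 mM Tris-HCl pH 7.4 with 5 mM CaCl2 and 0.1% ascorbic acid. Test compound added at a range of concentrations.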

[4] = target: T3, 5-hydroxytryptamine receptor 2A; assay: Displacement of [3H]-ketanserin from human recombinant 5HT-2A receptor expressed in CHOK1 cell membranes at 10 uM after 60 mins relative to control; conditions: CHO-K1; procedure, shortened: as §2
Mus musculus [5] = assay: Antiobesity activity in C57BL/6 mouse assessed as inhibition of food intake at 50 mg/kg, ip measured after 2 to 12 hrs relative to vehicle-treated control; format: functional; conditions: C57BL/6, ip, route intraperitoneal
Procedure, shortened: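 Male mice were acclimated 1 week at 23 ± 3 °C and 50 ± 20% humidity, then fasted 24 h. They were dosed once intraperitoneally with vehicle or compound: 50 mg/kg in C57BL/6, or 12.5, 25 or 50 mg/kg in B6.V-Lep^ob/J. Food intake was measured at 2, 6 and 12 h versus vehicle control.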

[6] = target: T3, 5-hydroxytryptamine receptor 2A; assay: Antagonist activity at serotonin-activated human recombinant 5HT-2A receptor expressed in HEK293 cells assessed as decrease in intracellular calcium level after 5 mins measured for 1 min by fluorescence assay; format: functional, cell-based; conditions: read-out: EC50 (the source's name)
Procedure, shortened: (§3)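 Cells were washed with HBSS/20 mM HEPES, then loaded 50 min with Fluo-4 NW dye in HBSS with 2.5 mM probenecid. Compound was added for 5 min at 37 °C, then serotonin; fluorescence followed 1 min. Run in duplicate or quadruplicate, repeated several times; IC50 by nonlinear regression.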

Mus musculus [7] = assay: Antiobesity activity in C57BL/6 mouse assessed as inhibition of body weight gain at 50 mg/kg, ip measured after 2 to 12 hrs relative to vehicle-treated control; format: functional; conditions: C57BL/6, ip, route intraperitoneal
[8] = target: T1, 5-hydroxytryptamine receptor 2C; assay: Agonist activity at serotonin-activated human recombinant 5HT-2C receptor expressed in HEK293 cells assessed as increase in intracellular calcium level after 5 mins measured for 1 min by fluorescence assay; format: functional, cell-based
[9] = target: T1, 5-hydroxytryptamine receptor 2C; assay: Antagonist activity at serotonin-activated human recombinant 5HT-2C receptor expressed in HEK293 cells assessed as decrease in intracellular calcium level after 5 mins measured for 1 min by fluorescence assay; format: functional, cell-based; conditions: read-out: EC50 (the source's name)
Procedure, shortened: as §3, with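 “Intracellular calcium read on HEK293 cells stably expressing human receptor, seeded 10,000 cells/well and grown 24 h at 37 °C, 5% CO2. Cells” for “Cells”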

Structure (SMILES)	IC50 [1] [nM]	inhibition [2] [%]	IC50 [3] [µM]	inhibition [4] [%]	inhibition in vivo at 50 mg/kg (Mus musculus [5]) [%]	IC50 [6] [nM]	inhibition in vivo at 50 mg/kg (Mus musculus [7]) [%]	EC50 [8] [µM]	IC50 [9] [nM]
Cc1ccc(CNc2nc(Nc3ccc(F)cc3)c3cn[nH]c3n2)cc1	5830	66	0.947	93					
c1ccc(Cc2nc3c(c(N4CCSCC4)n2)CCNCC3)cc1	333		1.27		18.4	96.3	12		
CN(C)c1nc(Nc2ccc(F)cc2)c2cn[nH]c2n1	4030	66	4.88	79					
CCN(CC)c1nc(Nc2ccc(Cl)cc2)c2cn[nH]c2n1	991	80	1.89	86					
CC1CCN(c2nc(Nc3ccc(F)cc3)c3cn[nH]c3n2)CC1	1500	86	3.67	83					
Fc1ccc(Nc2nc(NCc3ccccc3)nc3[nH]ncc23)cc1	2590	82	1.27	85					
COc1ccccc1N1CCN(c2nc(Nc3ccc(F)cc3)c3cn[nH]c3n2)CC1	1730	78	1.38	93					
COc1ccc(Nc2nc(N3CCN(c4ccc(F)cc4)CC3)nc3[nH]ncc23)cc1	1180	86	0.696	92					
Fc1ccc(Nc2nc(NCCN3CCOCC3)nc3[nH]ncc23)cc1	> 10000	35	9.74	51					
CN1CCN(c2nc3c(c(N4CCOCC4)n2)CCNCC3)CC1	> 10000		> 10					9.6	
COc1cccc(Nc2nc(N3CCN(C)CC3)nc3c2CCNCC3)c1	2850		> 10						2300
CCNc1nc(Nc2ccc(F)cc2)c2cn[nH]c2n1	> 10000	23	> 10	39					
Fc1ccc(Nc2nc(N3CCOCC3)nc3[nH]ncc23)cc1	2070	81	2.62	83					
CCN(CC)c1nc(Nc2ccccc2C)c2cn[nH]c2n1	242	88	4.58	66					
COCCNc1nc(Nc2ccc(F)cc2)c2cn[nH]c2n1	> 10000	18	> 10	25					
CCCNc1nc(Nc2ccccc2)c2cn[nH]c2n1	> 10000	29	> 10	30					
CC1CC(C)CN(c2nc(Nc3ccc(F)cc3)c3cn[nH]c3n2)C1 (stereo unspecified)	3820	67	5.87	75					
COc1cccc(Nc2nc(N3CCN(C)CC3)nc3[nH]ncc23)c1	7.8	100	0.0091	100					
CN1CCN(c2nc3c(c(N4CCSCC4)n2)CCNCC3)CC1	> 10000		> 10		2.1	687	-15	> 10	
CCNc1nc(N2CCN(C)CC2)nc2c1CCNCC2	> 10000		> 10					> 10	
CN1CCN(c2nc(Nc3ccc(F)cc3)c3cn[nH]c3n2)CC1	85.8	100	0.0242	100					
Fc1ccc(Nc2nc(NC3CCCCC3)nc3[nH]ncc23)cc1	5710	62	3.67	73					
Fc1ccc(Nc2nc(N3CCN(c4ccc(F)cc4)CC3)nc3[nH]ncc23)cc1	148	96	0.0179	94					
CCN(CC)c1nc(Nc2ccc(F)cc2)c2cn[nH]c2n1	3310	76	4.53	84					
